Data published in ChEMBL document CHEMBL3871276, “Synthesis, antiamoebic and molecular docking studies of furan-thiazolidinone hybrids” (Eur J Med Chem, 2016).

Tests used:
[1] = system: Entamoeba histolytica; assay: Antiamoebic activity against Entamoeba histolytica HM-1:IMSS trophozoites after 72 hrs by eosin staining based microdilution method; type: functional
In short: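 Trophozoites grown in Diamond TYIS-33 medium. Compounds in DMSO, 1 mg/mL stock, two-fold serial dilutions. 1.7 x 10⁴ organisms/well, plate gassed with nitrogen 10 min, 37 °C for 72 h. Wells washed with 0.9% NaCl, fixed with methanol, stained with 0.5% eosin for 15 min, dye released with 0.1 N NaOH, OD 490 nm. IC50 from linear regression of % inhibition vs log dose. Triplicate wells, repeated thrice.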

[2] = molecular target: T1, Thioredoxin reductase (Entamoeba histolytica, UniProt C4LW95); assay: Inhibition of Entamoeba histolytica thioredoxin reductase
T1 sequence (C4LW95 whole entry): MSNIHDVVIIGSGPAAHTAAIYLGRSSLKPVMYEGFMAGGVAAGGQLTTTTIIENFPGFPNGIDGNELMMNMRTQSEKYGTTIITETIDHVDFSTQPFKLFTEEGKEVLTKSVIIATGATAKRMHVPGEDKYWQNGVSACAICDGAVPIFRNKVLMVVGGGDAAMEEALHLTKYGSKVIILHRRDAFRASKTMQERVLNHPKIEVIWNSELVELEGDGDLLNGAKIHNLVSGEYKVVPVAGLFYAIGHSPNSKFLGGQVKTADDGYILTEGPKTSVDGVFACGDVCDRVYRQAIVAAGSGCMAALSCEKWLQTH

[3] = Inhibition of Entamoeba histolytica O-acetyl-L-serine sulfohydrolase preincubated with enzyme followed by TNB substrate addition measured after 30 mins by UV-Visible spectrophotometric method; details: in the assay text read “OAS substrate” for “TNB substrate”
In short: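 Recombinant EhOASS (90 μg) in 100 mM HEPES pH 7.0 with […], inhibitor 0.25–500 μM, preincubated 30 min at room temperature. Reaction started with O-acetyl-L-serine. TNB disappearance followed at 412 nm. % decrease in activity taken relative to the uninhibited reaction. IC50 from % inhibition vs log inhibitor concentration.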

[4] = Cytotoxicity against CHO cells assessed as reduction in cell viability at 2.5 to 25 uM after 72 hrs by MTT assay; type: toxicity, cell-based, Cricetulus griseus; details: chinese hamster
In short: (§1)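 Chinese hamster ovary cells in RPMI with 10% FBS and 1% penicillin-streptomycin-neomycin. 5,000 cells/well, in triplicate, exposed to compound or vehicle DMSO at 37 °C, 5% CO2 for 48 h or 72 h. MTT (5 mg/mL in PBS) added for 4 h, formazan dissolved in DMSO, absorbance at 570 nm. Viability expressed as % of DMSO control.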

[5] = Cytotoxicity against CHO cells assessed as reduction in cell viability at 100 uM after 48 hrs by MTT assay; type: toxicity, cell-based, Cricetulus griseus; details: chinese hamster; in short: as §1
[6] = Cytotoxicity against CHO cells assessed as reduction in cell viability at 50 uM after 72 hrs by MTT assay; type: toxicity, cell-based, Cricetulus griseus; details: chinese hamster; in short: as §1
[7] = Cytotoxicity against CHO cells assessed as reduction in cell viability at 2.5 to 50 uM after 48 hrs by MTT assay; type: toxicity, cell-based, Cricetulus griseus; details: chinese hamster; in short: as §1
[8] = Cytotoxicity against CHO cells assessed as reduction in cell viability after 48 hrs by MTT assay; type: toxicity, cell-based, Cricetulus griseus; details: for IC50 at 48 h: Chinese hamster, CHO cells; for Activity: chinese hamster, cho, 48 h; in short: as §1
[9] = Cytotoxicity against CHO cells assessed as reduction in cell viability after 72 hrs by MTT assay; type: toxicity, cell-based, Cricetulus griseus; details: for IC50 at 72 h: Chinese hamster, CHO cells; for Activity: chinese hamster, cho, 72 h; in short: as §1

S=C(NCc1ccco1)Nc1ccccc1
IC50 [1]: 8.22 µM

O=C1/C(=C/c2ccc3c(c2)OCO3)S/C(=N\c2ccccc2)N1Cc1ccco1
IC50 [1]: 2.97 µM | Ki [2]: 27 µM | Ki [3]: 343 µM

CCOc1ccc(/C=C2\S/C(=N\c3ccccc3)N(Cc3ccco3)C2=O)cc1
IC50 [1]: 2.03 µM | Ki [2]: 4.66 µM | Ki [3]: 149 µM

COc1ccc(/C=C2\S/C(=N\c3ccccc3)N(Cc3ccco3)C2=O)cc1OC
IC50 [1]: 0.47 µM | Ki [2]: 0.68 µM | Activity [4]: Non-Toxic | Activity [5]: Non-Toxic | Activity [6]: Non-Toxic | Activity [7]: Non-Toxic | IC50 at 48 h [8]: > 400 µM | Activity [8]: Dose-dependent effect | IC50 at 72 h [9]: > 250 µM | Activity [9]: Dose-dependent effect

O=C(CSc1nc(O)cc(=O)[nH]1)c1c[nH]c2ccccc12
Ki [3]: 25.6 µM

O=C1/C(=C/c2ccccn2)S/C(=N\c2ccccc2)N1Cc1ccco1
IC50 [1]: 0.27 µM | Ki [2]: 0.39 µM | Activity [4]: Non-Toxic | Activity [5]: Non-Toxic | Activity [6]: Non-Toxic | Activity [7]: Non-Toxic | IC50 at 48 h [8]: > 400 µM | Activity [8]: Dose-dependent effect | IC50 at 72 h [9]: > 250 µM | Activity [9]: Dose-dependent effect

Cc1ccc(/C=C2\S/C(=N\c3ccccc3)N(Cc3ccco3)C2=O)cc1
IC50 [1]: 1.48 µM | Ki [2]: 2.82 µM | Activity [4]: Non-Toxic | Activity [7]: Non-Toxic | IC50 at 48 h [8]: 421 µM | Activity [8]: Dose-dependent effect | IC50 at 72 h [9]: 185 µM | Activity [9]: Dose-dependent effect

COc1ccc(/C=C2\S/C(=N\c3ccccc3)N(Cc3ccco3)C2=O)cc1
IC50 [1]: 1.35 µM | Ki [2]: 2.07 µM | Activity [4]: Non-Toxic | Activity [7]: Non-Toxic | IC50 at 48 h [8]: > 400 µM | Activity [8]: Dose-dependent effect | IC50 at 72 h [9]: > 250 µM | Activity [9]: Dose-dependent effect

O=C1CS/C(=N\c2ccccc2)N1Cc1ccco1
IC50 [1]: 3.57 µM | Ki [2]: 337 µM | Ki [3]: 2240 µM

O=C1/C(=C/c2ccccc2)S/C(=N\c2ccccc2)N1Cc1ccco1
IC50 [1]: 2.25 µM | Ki [2]: 10.9 µM | Ki [3]: 58 µM

COc1cc(/C=C2\S/C(=N\c3ccccc3)N(Cc3ccco3)C2=O)cc(OC)c1OC
IC50 [1]: 1.24 µM | Ki [2]: 1.05 µM | Activity [4]: Non-Toxic | Activity [7]: Non-Toxic | IC50 at 48 h [8]: > 400 µM | Activity [8]: Dose-dependent effect | IC50 at 72 h [9]: > 250 µM | Activity [9]: Dose-dependent effect

O=C1/C(=C/c2ccc([N+](=O)[O-])cc2)S/C(=N\c2ccccc2)N1Cc1ccco1
IC50 [1]: 2.87 µM | Ki [2]: 16.1 µM | Ki [3]: 98.6 µM

CC(C)Oc1ccc(/C=C2\S/C(=N\c3ccccc3)N(Cc3ccco3)C2=O)cc1
IC50 [1]: 2.2 µM | Ki [2]: 5.68 µM | Ki [3]: 54.8 µM

COc1ccc(OC)c(/C=C2\S/C(=N\c3ccccc3)N(Cc3ccco3)C2=O)c1
IC50 [1]: 0.67 µM | Ki [2]: 0.69 µM | Activity [4]: Non-Toxic | Activity [5]: Non-Toxic | Activity [6]: Non-Toxic | Activity [7]: Non-Toxic | IC50 at 48 h [8]: > 400 µM | Activity [8]: Dose-dependent effect | IC50 at 72 h [9]: > 250 µM | Activity [9]: Dose-dependent effect

O=C1/C(=C/c2ccc(Cl)cc2)S/C(=N\c2ccccc2)N1Cc1ccco1
IC50 [1]: 2.33 µM | Ki [2]: 6.23 µM | Ki [3]: 84.3 µM

O=C1/C(=C/c2ccc(O)cc2)S/C(=N\c2ccccc2)N1Cc1ccco1
IC50 [1]: 1.04 µM | Ki [2]: 0.73 µM | Activity [4]: Non-Toxic | Activity [7]: Non-Toxic | IC50 at 48 h [8]: 400 µM | Activity [8]: Dose-dependent effect | IC50 at 72 h [9]: > 250 µM | Activity [9]: Dose-dependent effect

O=C1/C(=C/c2cccc([N+](=O)[O-])c2)S/C(=N\c2ccccc2)N1Cc1ccco1
IC50 [1]: 1.95 µM | Ki [2]: 3.56 µM | Ki [3]: 46.8 µM

O=C1/C(=C/c2cccc(Cl)c2)S/C(=N\c2ccccc2)N1Cc1ccco1
IC50 [1]: 1.95 µM | Ki [2]: 3.16 µM | Ki [3]: 45.8 µM

Cc1ncc([N+](=O)[O-])n1CCn1cc(-c2ccccn2)nn1
Ki [2]: 2.88 µM

Cc1ncc([N+](=O)[O-])n1CCO [METRONIDAZOLE]
Ki [2]: 3.3 µM | Ki [3]: 42.6 µM | Activity [4]: Non-Toxic | Activity [7]: Non-Toxic | IC50 at 48 h [8]: > 400 µM | IC50 at 72 h [9]: 280 µM
